The results in this text go back to ChEMBL document CHEMBL4811229, “Leveraging Peptaibol Biosynthetic Promiscuity for Next-Generation Antiplasmodial Therapeutics” (J Nat Prod, 2021).

SMILES strings stand for the structures. Values after ≈ are worked out from the molar mass of the structure shown. Where a SMILES comes first, the peptide text is derived from it. [ ]: non-standard residue; d: D form. The star is where a group is joined. X1 = CC(C)C[C@@H](C[N+]1=C2CCCN2CCC1)N*; Pip = O=C(O)[C@@H]1CCCCN1; Iva = CC[C@](C)(N)C(=O)O; Aib = CC(C)(N)C(=O)O; βAla = NCCC(=O)O

Data set [1] has as its system Plasmodium falciparum. Description: Antiplasmodial activity against Plasmodium falciparum assessed as parasite growth inhibition. Type of data set: functional.
Data set [2] has as its system Plasmodium falciparum. Description: Antiplasmodial activity against multidrug-resistant Plasmodium falciparum Dd2 infected in human A-positive erythrocytes assessed as reduction in parasitemia incubated for 72 hrs by fluorescence-based SYBR-Green-1 assay. It counts as functional, organism-based. The following applies: Dd2, Erythrocyte.
Data set [3] concerns HepG2. Description: Cytotoxicity against human HepG2 cells assessed as decrease in cell viability measured after 48 hrs by MTS assay. Type of data set: cell-based. The following applies: HepG2, 48 h. In a few lines: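 After 48 h at 37 °C and 5% CO2, MTS was added for 4 h and absorbance read at 490 nm. Values were normalized to Triton X-100-lysed wells (0% growth) and untreated wells. EC50 is the mean of triplicate experiments.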
(In general: Tetrazolium assays rely on reduction of a dye to a coloured formazan, in cell work by metabolically active cells.)

Data set [4] is described as follows: Selectivity index, ratio of EC50 for human HepG2 cells to EC50 for antiplasmodial activity against multidrug-resistant Plasmodium falciparum Dd2 infected in human A-positive erythrocytes. It counts as toxicity, cell-based. Conditions: read-out: Ratio EC50.
Data set [5] relates to Plasmodium falciparum. In words: Antiplasmodial activity against chloroquine-resistant Plasmodium falciparum K1 infected in human erythrocytes assessed as parasite growth inhibition. Type of data set: functional, organism-based. The following applies: K1, Erythrocyte.
The subject of data set [6] is Plasmodium falciparum. In words: Antiplasmodial activity against chloroquine-resistant Plasmodium falciparum FCR3 infected in human erythrocytes assessed as parasite growth inhibition. Type of data set: functional, organism-based. The following applies: FCR-3/Gambia, Erythrocyte.

On to `CCC(=O)CCCCC[C@@H]1NC(=O)[C@H]2CCCCN2C(=O)[C@H]([C@@H](C)CC)NC(=O)[C@H](Cc2cn(OC)c3ccccc23)NC1=O` [APICIDIN], for which, in data set [1], the MIC (in general, the smallest concentration in the dilution series that meets the test's criterion for growth inhibition) was 0.19 µM (≈ 0.119 µg/mL).

`CC[C@H](C)[C@H](NC(=O)C(C)(C)NC(=O)[C@H](CCC(N)=O)NC(=O)C(C)(C)NC(=O)C(C)(C)NC(=O)[C@H](C)NC(=O)[C@H](C)NC(=O)[C@H](C)NC(=O)C(C)(C)NC(C)=O)C(=O)NC(C)(C)C(=O)NCC(=O)N[C@@H](CC(C)C)C(=O)NC(C)(C)C(=O)N1CCC[C@H]1C(=O)N[C@H](C(=O)NC(C)(C)C(=O)N[C@](C)(CC)C(=O)N[C@@H](CCC(N)=O)C(=O)N[C@@H](CCC(N)=O)C(=O)N[C@H](CO)Cc1ccccc1)C(C)C`: the concentration giving a half-maximal response (EC50) (as a rule, the concentration needed to bring the measured effect to its halfway point) in data set [2] worked out at 520 nM; in data set [3], 3350 nM. The selectivity ratio in data set [4] is 6.

For the compound `CC[C@H](C)[C@H](NC(=O)[C@H](C)NC(=O)[C@@H]1CCCN1C(=O)C(C)(C)NC(=O)[C@H](CC(C)C)NC(=O)[C@H](CCC(N)=O)NC(=O)C(C)(C)NC(C)=O)C(=O)NC(C)(C)C(=O)N1CCC[C@H]1C(=O)NC(C)(C)C(=O)N[C@@H](CC(C)C)C(=O)N[C@](C)(CC)C(=O)N1CCC[C@H]1C(=O)N[C@H](CO)CC(C)C`, the concentration for a half-maximal effect (EC50) is 630 nM in data set [2] and above 25000 nM in data set [3]. In data set [4], the selectivity ratio was above 40.

On to `CC[C@](C)(NC(=O)[C@H](CC(C)C)NC(=O)[C@H](C)NC(=O)C(C)(C)NC(=O)[C@@H]1CCCCN1C(=O)C(C)(C)NC(=O)C(C)(C)NC(=O)CNC(=O)CCNC(=O)[C@H](CC(C)C)NC(=O)C(C)(C)NC(=O)[C@](C)(CC)NC(=O)[C@@H]1CCCCN1C(=O)C(C)(C)NC(=O)[C@@H]1CCCCN1C(C)=O)C(=O)N[C@@H](CC(C)C)C[N+]1=C2CCCN2CCC1` [EFRAPEPTIN G] (Ac-[Pip][Aib][Pip][Iva][Aib]L[βAla]G[Aib][Aib][Pip][Aib]AL[Iva]-X1), for which the concentration for a half-maximal effect (EC50) is 460 nM in data set [2] and above 25000 nM in data set [3]. Besides, the selectivity ratio in data set [4] was above 54.

Consider `CC(=O)NC(C)(C)C(=O)N[C@@H](C)C(=O)N[C@@H](C)C(=O)N[C@@H](C)C(=O)NC(C)(C)C(=O)NC(C)(C)C(=O)N[C@@H](CCC(N)=O)C(=O)NC(C)(C)C(=O)N[C@H](C(=O)NC(C)(C)C(=O)NCC(=O)N[C@@H](CC(C)C)C(=O)NC(C)(C)C(=O)N1CCC[C@H]1C(=O)N[C@H](C(=O)NC(C)(C)C(=O)NC(C)(C)C(=O)N[C@@H](CCC(N)=O)C(=O)N[C@@H](CCC(N)=O)C(=O)N[C@H](CO)Cc1ccccc1)C(C)C)C(C)C` (HELM PEPTIDE1{[ac].[Aib].A.A.A.[Aib].[Aib].Q.[Aib].V.[Aib].G.L.[Aib].P.V.[Aib].[Aib].Q.Q.[OC[C@H](Cc1ccccc1)N[*:1]]}$$$$V2.0), for which the EC50 is 560 nM in data set [2] and 9280 nM in data set [3]. Moreover, in data set [4], the selectivity ratio stood at 17.

In the case of `CC[C@@](C)(NC(=O)[C@@H]1CCCN1C(=O)C(C)(C)NC(=O)[C@@H](NC(=O)[C@H](CO)NC(=O)[C@@H]1CCCN1C(=O)C(C)(C)NC(=O)[C@H](CC(C)C)NC(=O)[C@H](CC(N)=O)NC(=O)C(C)(C)NC(C)=O)C(C)C)C(=O)N[C@@H](CC(C)C)C(=O)NC(C)(C)C(=O)N1CCC[C@H]1C(=O)N[C@H](CO)CC(C)C` (HELM PEPTIDE1{[ac].[Aib].N.L.[Aib].P.S.V.[Aib].P.[CC[C@@](C)(N[*:1])C(=O)[*:2]].L.[Aib].P.[CC(C)C[C@@H](CO)N[*:1]]}$$$$V2.0), the 50% effective concentration (EC50) in data set [2] was 560 nM; in data set [3], above 25000 nM. Also, in data set [4], the selectivity ratio is above 45.

As for `CC[C@H](C)[C@H](NC(=O)[C@H](CC(C)C)NC(=O)[C@H](CC(N)=O)NC(=O)C(C)(C)NC(C)=O)C(=O)NC(C)(C)C(=O)N1CCC[C@H]1C(=O)N[C@](C)(CC)C(=O)N[C@@H](CC(C)C)C(=O)NC(C)(C)C(=O)N1CCC[C@H]1C(=O)N[C@H](CO)CC(C)C` (HELM PEPTIDE1{[ac].[Aib].N.L.I.[Aib].P.[CC[C@@](C)(N[*:1])C(=O)[*:2]].L.[Aib].P.[CC(C)C[C@@H](CO)N[*:1]]}$$$$V2.0), the results for the EC50 in data set [2] and in data set [3] were 720 nM and above 25000 nM, respectively. Moreover, the selectivity ratio in data set [4] was above 35.

Regarding `CCCCCCC/C=C\CCCCCCCC(=O)N[C@H](C(=O)N1C[C@H](C)C[C@H]1C(=O)N[C@H](C(=O)N[C@@H](CC(N)=O)C(N)=O)C(C)C)[C@@H](C)O` (HELM PEPTIDE1{[CCCCCCC/C=C\CCCCCCCC(=O)[*:2]].T.[C[C@@H]1C[C@@H](C(=O)[*:2])N([*:1])C1].V.N.[am]}$$$$V2.0), the EC50 in data set [5] and in data set [6] was 150 nM throughout.

For the compound `CC[C@H](C)[C@H](NC(=O)[C@H](C)NC(=O)[C@@H]1CCCN1C(=O)C(C)(C)NC(=O)[C@H](CC(C)C)NC(=O)[C@H](CC(N)=O)NC(=O)C(C)(C)NC(C)=O)C(=O)NC(C)(C)C(=O)N1CCC[C@H]1C(=O)NC(C)(C)C(=O)N[C@@H](CC(C)C)C(=O)NC(C)(C)C(=O)N1CCC[C@H]1C(=O)N[C@H](CO)CC(C)C` (HELM PEPTIDE1{[ac].[Aib].N.L.[Aib].P.A.I.[Aib].P.[Aib].L.[Aib].P.[CC(C)C[C@@H](CO)N[*:1]]}$$$$V2.0), the concentration giving a half-maximal response (EC50) in data set [2] was 420 nM; in data set [3], above 25000 nM. Further, the selectivity ratio in data set [4] is above 60.

Turning to `CCCCCCCC(=O)NC(C)(C)C(=O)NCC(=O)N[C@@H](CC(C)C)C(=O)NC(C)(C)C(=O)NCC(=O)NCC(=O)N[C@@H](CC(C)C)C(=O)NC(C)(C)C(=O)NCC(=O)N[C@H](C(=O)N[C@H](CO)CC(C)C)[C@@H](C)CC`, the EC50 was 930 nM in data set [2] and 8090 nM in data set [3]. Besides, the selectivity ratio in data set [4] was 9.

Take `CCCCCCC/C=C\CCCCCCCC(=O)N[C@H](C(=O)N1C[C@H](C)C[C@H]1C(=O)N[C@H](C(=O)N[C@@H](CC(N)=O)C(=O)N[C@@H](C)[C@H]1N[C@@H](CO)[C@H](O)[C@@H](CCCCCCCCCCCCC)O1)C(C)C)[C@@H](C)O`: the EC50 in data set [5] and in data set [6] was 150 nM in each case.
